Measurements taken from ChEMBL document CHEMBL1153564 (Antimicrob Agents Chemother, 2008).
Converted amounts (≈) assume the structure as drawn. The source made the active and inactive calls. No cut-off for these calls is given here. Starred links: 1 amine or outer side, 2 acyl side, 3 side chain; linkers in the order of their positions; H or OH if unused. Positions of bridges follow the written chain, without caps; N, C: chain ends. Non-standard residues stand in square brackets, D forms with d. Residues, ends and D or L forms follow the SMILES beside them. *: point of attachment. pTerphenylCO(4''-OnC5H11) = CCCCCOc1ccc(-c2ccc(-c3ccc(C(=O)*)cc3)cc2)cc1; Orn(4R-OH,5R-OH) = O=C([C@H](C[C@@H](O)[C@@H](O)N[*:3])N[*:1])[*:2]; hTyr(3S-OH,4S-OH) = N[C@H](C(=O)O)[C@H](O)[C@@H](O)c1ccc(O)cc1; Pro(3S-OH,4S-Me) = C[C@H]1CN[C@H](C(=O)O)[C@H]1O; Hyp = O=C(O)[C@@H]1C[C@@H](O)CN1

Assays:
[1] = system: Candida albicans; test: Antifungal activity against Candida albicans K-1 infected in neutropenic ICR/Swiss mouse candidiasis model assessed as prolongation of fungal growth suppression at 20 mg/kg, ip administered 2 hrs postinfection as single dose by time-kill assay; type: functional; details: route intraperitoneal
Procedure, shortened: (§1)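 Single ip dose (20, 5 or 1.25 mg/kg) given 2 h after iv infection of neutropenic mice with K-1. Three treated and three control mice were sampled at intervals over 96 h for kidney CFU. PAFE is the time for treated burden to rise 1 log10 after serum levels fall below MIC, minus the same time in controls. Free drug was taken as 1%.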

[2] = system: Serum; test: Fraction unbound in Candida albicans K-1 infected neutropenic ICR/Swiss mouse serum at 20 mg/kg, ip administered 2 hrs postinfection as single dose measured after 12 hrs; type: ADME, organism-based; parameters: dose 20 mg/kg, route intraperitoneal; details: in vivo
[3] = system: Nakaseomyces glabratus; test: Antifungal activity against Candida glabrata 32930 infected in neutropenic ICR/Swiss mouse candidiasis model assessed as dose required for 1-log10 reduction in […] per kidney administered intraperitoneally every 24 hrs up to 4 days measured per 24 hrs; type: functional
Procedure, shortened: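 Neutropenic mice (cyclophosphamide sc on days −4, −1 and +2) were infected iv 2 h before therapy. Five total doses from 0.078 to 20 mg/kg/24 h were given ip q24h for 4 days, three mice per regimen. Kidney CFU were measured at the end of therapy. Static and 1-log-kill doses were derived from a Hill sigmoid dose-effect fit.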

[4] = system: Candida albicans; test: Antifungal activity against Candida albicans K-1 infected in neutropenic ICR/Swiss mouse candidiasis model assessed as […] burden per kidney administered intraperitoneally every 48 hrs up to 4 days measured per 96 hrs; type: functional; details: K-1, Kidney, ip
Procedure, shortened: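 Neutropenic mice were infected iv with C. albicans K-1 2 h before therapy. Total doses of 1.25, 5, 20, 80 and 320 mg/kg/96 h were split into 1, 2, 4 or 6 ip doses (q96h, q48h, q24h, q16h), three mice per regimen. Effect is the log10 CFU/kidney relative to untreated controls at 96 h. Static and 1-log doses were taken from a Hill model fit.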

[5] = system: Candida albicans; test: Antifungal activity against Candida albicans K-1 infected in neutropenic ICR/Swiss mouse candidiasis model assessed as fungal count per kidney administered 2 hrs postinfection measured up to 48 hrs; type: functional
Procedure, shortened: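 Untreated neutropenic mice infected via the tail vein (inoculum about 6.1 log10 CFU/ml, 0.1 ml). Growth is the rise in kidney CFU over 48 h. Kidneys were homogenised, serially diluted 1:10 and plated on SDA for 24 h at 35°C. Mean of three mice.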

[6] = system: Mus musculus; test: Cmax in serum of neutropenic ICR/Swiss mouse candidiasis model at 20 mg/kg, ip up to 4 hrs by reverse-phase high-pressure liquid chromatography; type: ADME, organism-based; parameters: dose 20 mg/kg, route intraperitoneal; details: in vivo
Procedure, shortened: (§2)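 Infected neutropenic ICR/Swiss mice given single ip doses (5, 20 or 80 mg/kg; 0.2 ml); serum from three isoflurane-anaesthetised mice at 1, 4, 8, 12, 24 and 48 h, stored at −80°C, assayed by reverse-phase HPLC with fluorescence detection, loratadine internal standard, linear 10–50,000 ng/ml. Noncompartmental analysis; half-life by nonlinear least squares.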

[7] = system: Nakaseomyces glabratus; test: Antifungal activity against Candida glabrata 5376 infected in neutropenic ICR/Swiss mouse candidiasis model assessed as […] burden per kidney administered intraperitoneally every 24 hrs up to 4 days measured per 96 hrs; type: functional; details: Nakaseomyces glabratus, 5376, Kidney, ip
Procedure, shortened: (§3)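 Neutropenic ICR/Swiss mice infected i.v. with the strain; therapy began 2 h later. Total doses of 1.25–320 mg/kg/96 h were given i.p. as 1, 2, 4 or 6 doses (q96h, q48h, q24h, q16h), three mice per regimen. Kidney CFU were counted after 4 days. Effect is the change from untreated controls at the end of therapy.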

[8] = Elimination half life in serum of neutropenic ICR/Swiss mouse candidiasis model at 20 mg/kg, ip by reverse-phase high-pressure liquid chromatography; type: ADME, organism-based; parameters: dose 20 mg/kg, route intraperitoneal; details: read-out: beta t1/2 (converted); procedure, shortened: as §2
[9] = system: Nakaseomyces glabratus; test: Antifungal activity against Candida glabrata 570 infected in neutropenic ICR/Swiss mouse candidiasis model assessed as dose required to maintain […] of 1.83 +/- 0.54 log10CFU per kidney administered intraperitoneally every 24 hrs up to 4 days measured per 24 hrs; type: functional
[10] = system: Serum; test: Fraction unbound in Candida albicans K-1 infected neutropenic ICR/Swiss mouse serum at 1.25 mg/kg, ip administered 2 hrs postinfection as single dose; type: ADME, organism-based; parameters: dose 1.25 mg/kg, route intraperitoneal; details: in vivo
[11] = system: Candida albicans; test: Antifungal activity against Candida albicans K-1 infected in neutropenic ICR/Swiss mouse candidiasis model assessed as prolongation of fungal growth suppression at 5 mg/kg, ip administered 2 hrs postinfection as single dose by time-kill assay; type: functional; details: route intraperitoneal; procedure, shortened: as §1
[12] = system: Nakaseomyces glabratus; test: Antifungal activity against Candida glabrata 5376 infected in neutropenic ICR/Swiss mouse candidiasis model assessed as suppression of fungal regrowth at 1.25 mg/kg, ip administered 2 hrs postinfection as single dose by time-kill assay; type: functional, organism-based; parameters: dose 1.25 mg/kg
Procedure, shortened: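 Single ip dose of 1.25, 5 or 20 mg/kg given 2 h after iv infection of neutropenic mice. Groups of 3 treated and 3 control mice sampled at 1–24 h intervals over 96 h. Kidney homogenates plated on SDA, 24 h at 35°C. PAFE = time for treated burden to rise 1 log10 CFU/kidney after serum level fell below MIC, minus the same time in controls.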

[13] = system: Nakaseomyces glabratus; test: Antifungal activity against Candida glabrata 34341 infected in neutropenic ICR/Swiss mouse candidiasis model assessed as dose required to maintain […] of 1.83 +/- 0.54 log10CFU per kidney administered intraperitoneally every 24 hrs up to 4 days measured per 24 hrs; type: functional
[14] = system: Nakaseomyces glabratus; test: Antifungal activity against Candida glabrata 5376 infected in neutropenic ICR/Swiss mouse candidiasis model assessed as dose required for 1-log10 reduction in […] per kidney administered intraperitoneally once every 96 hrs measured per 96 hrs; type: functional; procedure, shortened: as §3
[15] = system: Nakaseomyces glabratus; test: Antifungal activity against Candida glabrata 5376 infected in neutropenic ICR/Swiss mouse candidiasis model assessed as reduction of […] in kidney at 20 mg/kg, ip administered 2 hrs postinfection as single dose measured within 1 to 4 hrs post dosing by time-kill assay; type: functional, organism-based; parameters: dose 20 mg/kg
Procedure, shortened: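 Neutropenic mice were infected i.v. and 2 h later given a single i.p. dose (1.25, 5 or 20 mg/kg). Groups of three treated and three control mice were killed at intervals over 96 h, and kidney CFU were counted on SDA (limit 100 CFU/ml). The post-antifungal effect is t − c: the time for a 1 log10 CFU/kidney increase once serum levels fall below the MIC in treated mice, minus the same time in controls.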

[16] = AUC (0 to infinity) in serum of neutropenic ICR/Swiss mouse candidiasis model at 80 mg/kg, ip by reverse-phase high-pressure liquid chromatography; type: ADME, organism-based; parameters: time infinity, dose 80 mg/kg, route intraperitoneal
Procedure, shortened: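 Single ip dose in 0.2 ml to infected neutropenic mice. Serum from groups of three isoflurane-anaesthetised mice at 1, 4, 8, 12, 24 and 48 h, stored −80°C. Drug measured by reverse-phase HPLC with fluorescence detection against loratadine internal standard (calibration 10–50,000 ng/ml). Noncompartmental analysis; AUC by trapezoidal rule.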

[17] = system: Nakaseomyces glabratus; test: Antifungal activity against Candida glabrata 33609 assessed as complete growth inhibition after 24 hrs by CLSI end point method; type: functional; details: Nakaseomyces glabratus, 33609, 24 h
Procedure, shortened: (§4)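 CLSI M27-A2 broth dilution. Two end points read against the drug-free control well: partial inhibition (CLSI end point) and complete inhibition. Run in duplicate on four separate occasions; value is the mean. Drug stock in DMSO, diluted in 0.9% NaCl.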

[18] = system: Candida albicans; test: Antifungal activity against Candida albicans K-1 assessed as complete growth inhibition after 24 hrs by CLSI end point method; type: functional; details: K-1, 24 h; procedure, shortened: as §4

## CCCCCOc1ccc(-c2ccc(-c3ccc(C(=O)N[C@H]4C[C@@H](O)[C@@H](O)NC(=O)[C@@H]5[C@@H](O)[C@@H](C)CN5C(=O)[C@H]([C@@H](C)O)NC(=O)[C@H]([C@H](O)[C@@H](O)c5ccc(O)cc5)NC(=O)[C@@H]5C[C@@H](O)CN5C(=O)[C@H]([C@@H](C)O)NC4=O)cc3)cc2)cc1 [ANIDULAFUNGIN] ({pTerphenylCO(4''-OnC5H11)}-[Orn(4R-OH,5R-OH)]T[Hyp][hTyr(3S-OH,4S-OH)]T[Pro(3S-OH,4S-Me)]; lactam 1-C)
[1]
  Activity: >96 h
[2]
  Fu: 1%
[3]
  Activity: 3.31 mg/kg
[4]
  ED50: 3.14 mg/kg
[5]
  log10cfu: 4
[6]
  Cmax: 24000 ng/mL
[7]
  ED50: 15.9 mg/kg
[8]
  half-life: 14.7 h
[9]
  Activity: 1.97 mg/kg
[10]
  Fu: 1%
[11]
  Activity: >96 h
[12]
  Activity: Active
[13]
  Activity: 6.9 mg/kg
[14]
  Activity: 16.6 mg/kg
[15]
  Activity: Active
[16]
  AUC(0-inf): 1980 µg·h/mL
[17]
  MIC: 0.12 µg/mL (≈ 0.105 µM)
[18]
  MIC: 0.12 µg/mL (≈ 0.105 µM)
